pEC50: −log10 of the molar value.
Experiments:
[1] = tested on: Human immunodeficiency virus 1; experiment: Ratio of EC50 for Human immunodeficiency virus 1 NL4.3 reverse transcriptase K103N and Y181C double mutant to EC50 for Human immunodeficiency virus 1 NL4.3 expressing wild type reverse transcriptase; type: functional
[2] = tested on: Human immunodeficiency virus 1; experiment: Ratio of EC50 for Human immunodeficiency virus 1 NL4.3 reverse transcriptase Y181C mutant to EC50 for Human immunodeficiency virus 1 NL4.3 expressing wild type reverse transcriptase; type: functional
[3] = tested on: Human immunodeficiency virus 1; experiment: Antiviral activity against Human immunodeficiency virus 1 NL4.3 infected in human MT2 cells assessed as inhibition of viral infection; type: functional, organism-based; settings: Human immunodeficiency virus 1, NL4.3, MT2
In short: (§1)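 HIV-1 (IIIB or variant strains) infected into MT-2 human T-cells. The MTT colorimetric read-out measured cell viability. Antiviral curves used triplicate samples at each concentration, and a cytotoxicity (CC50) curve on MT-2 growth was run at the same time.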

[4] = tested on: Human immunodeficiency virus 1; experiment: Antiviral activity against Human immunodeficiency virus 1 NL4.3 reverse transcriptase Y181C mutant infected in human MT2 cells assessed as inhibition of viral infection; type: functional, organism-based; settings: Human immunodeficiency virus 1, NL4.3, MT2; in short: as §1
MT2 [5] = experiment: (§2) Cytotoxicity against human MT2 cells infected with HIV1 NL4.3 by MTT assay; type: cell-based; settings: mt2
[6] = tested on: Human immunodeficiency virus 1; experiment: Antiviral activity against Human immunodeficiency virus 1 NL4.3 reverse transcriptase K103N and Y181C double mutant infected in human MT2 cells assessed as inhibition of viral infection; type: functional, organism-based; settings: Human immunodeficiency virus 1, NL4.3, MT2; in short: as §1
[7] = tested on: Human immunodeficiency virus 1; experiment: Antiviral activity against Human immunodeficiency virus 1 3B infected in human MT2 cells assessed as protection against viral infection by MTT assay; type: functional, organism-based
In short: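 HIV-1 (IIIB or variant strains) infected into MT-2 human T-cells. The MTT colorimetric read-out measured cell viability. […] Antiviral curves used triplicate samples at each concentration, and a cytotoxicity (CC50) curve on MT-2 growth was run at the same time.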

MT2 [8] = experiment: Cytotoxicity against human MT2 cells infected with HIV1 3B by MTT assay; type: cell-based
[9] = tested on: Human immunodeficiency virus 1; experiment: Antiviral activity against Human immunodeficiency virus 1 NL4.3 infected in human MT4 cells assessed as inhibition of viral infection; type: functional, organism-based; settings: Human immunodeficiency virus 1, NL4.3, MT4
[10] = tested on: Human immunodeficiency virus 1; experiment: Antiviral activity against Human immunodeficiency virus 1 NL4.3 reverse transcriptase Y181C mutant infected in human MT4 cells assessed as inhibition of viral infection; type: functional, organism-based; settings: Human immunodeficiency virus 1, NL4.3, MT4
[11] = tested on: Human immunodeficiency virus 1; experiment: Antiviral activity against Human immunodeficiency virus 1 NL4.3 reverse transcriptase K103N and Y181C double mutant infected in human MT4 cells assessed as inhibition of viral infection; type: functional, organism-based; settings: Human immunodeficiency virus 1, NL4.3, MT4
[12] = as §2; type: cell-based; settings: MT2 cells infected with HIV1 NL4.3
[13] = Cytotoxicity against human MT4 cells infected with HIV1 NL4.3 by MTT assay; type: cell-based

SMILES	pEC50 [3]	pEC50 [4]	CC50 (MT2 [5]) [µM]	pEC50 [6]	pEC50 [7]	CC50 (MT2 [8]) [µM]	other results
N#Cc1cc(Cl)cc(Oc2ccc(Cl)cc2OCCn2cc(Cl)c(=O)[nH]c2=O)c1	7.77	6.62	21	6.24	7.77	31	Ratio EC50 [1]: 34; Ratio EC50 [2]: 14
N#Cc1cc(Cl)cc(Oc2ccc(C#N)cc2OCCn2ccc(=O)[nH]c2=O)c1					5.22	> 100	
N#Cc1cc(Cl)cc(Oc2ccc(C#N)cc2OCCn2cc(Cl)c(=O)[nH]c2=O)c1					5.28	94	
N#Cc1ccc(Oc2ccccc2Cl)c(OCCn2ccc(=O)[nH]c2=O)c1					6.57	> 100	
N#Cc1ccc(Oc2cc(Cl)ccc2Cl)c(OCCn2ccc(=O)[nH]c2=O)c1	7.37	6.04	59	5.55	7.37	71	
N#Cc1ccc(Oc2cc(Cl)cc(Cl)c2)c(OCCn2ccc(=O)[nH]c2=O)c1	7.70	6.10	> 61	< 4.37	7.70	> 100	
N#C/C=C/c1cccc(Oc2ccc(C#N)cc2OCCn2ccc(=O)[nH]c2=O)c1	7.82	6.01	> 90	5.10	7.82	> 100	
N#C/C=C/c1cccc(Oc2ccc(Cl)cc2OCCn2ccc(=O)[nH]c2=O)c1	8.30	6.43	22	5.80	8.30	19	
N#C/C=C/c1cc(Cl)cc(Oc2ccc(Cl)cc2OCCn2ccc(=O)[nH]c2=O)c1	10.26	7.31	10	6.66	10.26	10	
N#C/C=C/c1cc(F)cc(Oc2ccc(Cl)cc2OCCn2ccc(=O)[nH]c2=O)c1	8.49	6.82	48	6.05	8.49	48	
N#C/C=C/c1cc(F)cc(Oc2ccc(F)cc2OCCn2ccc(=O)[nH]c2=O)c1	9.49	7.80	45	7.07	9.49	45	
CNc1ccc(Oc2cc(Cl)cc(/C=C/C#N)c2)c(OCCn2ccc(=O)[nH]c2=O)c1	7.70	5.55	30		7.70	30	
N#Cc1cc(F)c(Oc2ccccc2Cl)c(OCCn2ccc(=O)[nH]c2=O)c1					6.80	> 100	
COCCOc1cccc(Oc2ccc(C#N)cc2OCCn2ccc(=O)[nH]c2=O)c1					6.27	> 100	
N#Cc1ccc(Oc2cccc(OCCCO)c2)c(OCCn2ccc(=O)[nH]c2=O)c1					5.74	> 100	
Cc1cc(C)cc(Oc2c(CSCc3ccco3)c(C)[nH]c(=O)c2I)c1	9.00						
O=C1Nc2ccc(Cl)cc2[C@@](C#CC2CC2)(C(F)(F)F)O1 [EFAVIRENZ]							pEC50 [9]: 8.85; pEC50 [10]: 8.70; pEC50 [11]: 7.43
Cc1cc(C#N)cc(C)c1Oc1nc(Nc2ccc(C#N)cc2)nc(N)c1Br [ETRAVIRINE]							pEC50 [10]: 8.15; pEC50 [11]: 8.40
Cc1ccnc2c1NC(=O)c1cccnc1N2C1CC1 [NEVIRAPINE]		< 4.00		< 4.00			pEC50 [9]: 7.09; pEC50 [10]: < 5.00; CC50 [12]: > 100 µM; pEC50 [11]: < 5.00
Cc1cc(/C=C/C#N)cc(C)c1Nc1ccnc(Nc2ccc(C#N)cc2)n1 [RILPIVIRINE]			> 1				pEC50 [9]: 9.40; pEC50 [11]: 9.00; CC50 [13]: 8 µM

— ChEMBL document CHEMBL1921799, “Computationally-guided optimization of a docking hit to yield catechol diethers as potent anti-HIV agents” (J Med Chem, 2011)
